From PubChem BioAssay
A selection: hits, their analogues and other compounds. The true share with any hit is near 2.8%.
Mcl-1 Bim block = inhibitors of Bim-Mcl-1 interaction, human; Bead-based flow cytometry, Bim peptide-Mcl-1 binding; inhibition, % at 10 µM; 190,000 tested, 0.1% active; AID 1009; in the data active = inhibition above about 40%;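 also: 0% = no compound tracer wells and 100% = peptide blocker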
Target sequence (Q07820 whole entry, looked up): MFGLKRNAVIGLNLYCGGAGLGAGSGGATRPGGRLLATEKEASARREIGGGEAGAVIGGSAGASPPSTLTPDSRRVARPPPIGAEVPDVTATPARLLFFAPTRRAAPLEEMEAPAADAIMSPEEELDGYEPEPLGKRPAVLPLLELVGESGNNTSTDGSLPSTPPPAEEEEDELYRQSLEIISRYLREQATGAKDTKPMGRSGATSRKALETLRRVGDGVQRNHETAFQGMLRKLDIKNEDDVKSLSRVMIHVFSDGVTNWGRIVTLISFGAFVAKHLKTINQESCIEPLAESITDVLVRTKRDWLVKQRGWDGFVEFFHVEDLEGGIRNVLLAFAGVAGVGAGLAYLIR
Mcl1 Noxa PPI = disrupts binding of human Mcl-1 to Noxa peptide. 220,000 tested, 1.5% active. TR-FRET Mcl-1/Noxa peptide binding, 2 h. inhibition, % at 21.7 µM. AID 1022. Q07820;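 active = compounds that cut the protein-peptide binding signal by more than 50% relative to plate controls in a single-dose test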;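 also: His-tagged Mcl-1 with rhodamine Noxa BH3 peptide and terbium anti-His antibody; 0% = Mcl-1 plus Noxa peptide wells and 100% = peptide-only wells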
Biofilm kill mix = mixtures killing C. albicans biofilm | C. albicans biofilm persisters + clotrimazole, fluorescence viability; primary screen in compound mixtures of four per well | inhibition, % at 7.6 µM | 120,000 tested, 0.02% active;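 active = inhibition above 30.3% in the primary screen of four-compound pools, then above 30% when the compound was retested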;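 also: compounds exposed to preformed 24 h biofilms for 48 h; 0% = untreated biofilm control and 100% = clotrimazole plus chlorhexidine kill blank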
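Test system: C. albicans CAF4-2 wild-type biofilms; buffer or medium: RPMI/MOPS medium, pH 7.0; schedule: 24 h biofilm formation, then 48 h compound exposure, 37 °C; detection: Alamar Blue fluorescence; measure: percent inhibition of biofilm viability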
Arbovirus anti = antivirals against arbovirus infection. inhibition, % at 10 µM. arbovirus infection cell-based antiviral screen. 200,000 tested, 0.37% active; in the data active = inhibition above about 30%
Mcl1-Bid inh = Mcl-1/Bid interaction inhibition | TR-FRET Mcl-1/Bid-Dy647 peptide binding, 1536-well | 220,000 tested, 0.97% active | AID 1021 | Q07820 | inhibition, % at 21.7 µM;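 active = compounds that cut the binding signal by more than half at the single screening dose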;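 also: His-tagged Mcl-1 with europium anti-His antibody binding Bid BH3 peptide; 0% = Mcl-1 plus peptide wells and 100% = peptide-only wells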
Calpain2 inh = inhibitors of pig calpain II; purified calpain II, fluorogenic peptide substrate, 30 min; inhibition, % at 16 µM; 220,000 tested, 0.37% active; AID 1236;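 active = inhibition above about 50%, limit read from the data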
* hit, by the source's call; / = no result given; ! = a repeat was not active.

SMILES | Mcl-1 Bim block | Mcl1 Noxa PPI | Biofilm kill mix | Arbovirus anti | Mcl1-Bid inh | Calpain2 inh
Cc1ccc(/C=c2\sc3nc(-c4ccccc4Br)nn3c2=O)o1 | 9 | 79* | / | 16 | 62* | -34
COc1cccc(/C=N/Nc2nn3cnnc3c3ccccc23)c1O | 16 | 53* | / | -15 | -73 | 28
COc1cccc(-c2cc(C(=O)NN3CCOCC3)c3ccccc3n2)c1 | -2 | 16 | 11 | -4 | -21 | 20
Cc1nonc1C(=O)N/N=C/c1ccc(O)cc1O | -1 | -24 | 22 | -20 | -77 | -11
COCCCN(C(=O)c1cc2c(s1)CCC2)c1c(N)n(Cc2ccccc2)c(=O)[nH]c1=O | 0 | 53* | 9 | 12 | -18 | -73
Cn1c(CSCc2ccc(Cl)cc2)nnc1SCC(=O)Nc1nc2ccccc2s1 | -1 | 1 | / | 12 | 62* | -16
CCOC(=O)c1cc(-c2ccccc2)sc1NC(=O)C(C)OC(=O)c1cccnc1OCC (stereo not drawn) | -1 | -1 | 5 | -13 | -6 | -7
N#Cc1cccc(C#N)c1Oc1ccc(S(=O)(=O)Nc2ccccc2)cc1 | / | 5 | 18 | / | 13 | 24
CCOc1cc(S(=O)(=O)Nc2ccccn2)ccc1F | 50* | -11 | / | -6 | -3 | 0
O=C(CSc1nc2ccc(Cl)cc2[nH]1)NC1CCCc2ccccc21 (stereo not drawn) | -2 | 12 | -2 | 2 | 4 | 4
O=C(CSc1ncn[nH]1)Nc1ccc(S(=O)(=O)Nc2ncccn2)cc1 | 3 | 11 | 3 | 4 | -29 | -31
Cc1cc(/C=N/n2c(COc3ccccc3)nc3ccccc3c2=O)c(O)c([N+](=O)[O-])c1 | 0 | 100* | 5 | -28 | -17 | 6
O=C1C(c2ccncc2)=C(O)c2ccccc21 | 3 | 19 | / | 2 | -10 | -7
COc1ccc(C(=O)n2nnc3ccccc32)cc1OC | -9 | 17 | 15 | 4 | 2 | -1
COc1ccc(NC(=O)c2ccc(-c3ccc([N+](=O)[O-])cc3)o2)cc1 | 0 | 51* | 18 | -12 | 2 | 16
COc1ccc(/C=N/NC(=O)c2cc(O)c(O)c(O)c2)cc1Cn1cc([N+](=O)[O-])cn1 | 10 | 93* | 12 | -12 | -101 | -14
Cc1nc(C)n(CC(O)COc2ccc3c(c2)CCC3)n1 (stereo not drawn) | -4 | 4 | / | 10 | 92* | -19
CN(CCN(C)C(C)(C)C)C(=O)C(c1ccccc1)c1ccccc1 | / | 21 | 10 | / | 74* | 7
COc1cc(NC(=O)Cn2nc(C(F)(F)F)c(Br)c2C)cc([N+](=O)[O-])c1 | 3 | 22 | 19 | 14 | -2 | 10
Cn1c(N2CCCC2)nc2c1c(=O)n(Cc1ccc(F)cc1)c(=O)n2C | 3 | 2 | / | 7 | -21 | -3
O=C(/C=C/c1ccco1)N1CCc2ccccc21 | 0 | 19 | 5 | -4 | -31 | -29
COc1cccc(-c2nc(SCC(=O)Nc3nc(-c4ccccc4)c(C)s3)[nH]c(=O)c2C#N)c1 | 0 | 29 | 10 | 58* | 17 | -8
O=C1/C(=C/c2cccs2)Sc2ccccc21 | 75* | 38 | 15 | -6 | 10 | 12
O=c1nc2s/c(=C\c3ccco3)c(=O)n2nc1Cc1ccc(F)cc1 | -2 | 65* | / | 18 | -31 | 5
NC(=O)N=Nc1c2[nH]c3ccccc3nc-2c2ccccc12 | / | 20 | 15 | / | -14 | -17
SMILES | Mcl-1 Bim block | Mcl1 Noxa PPI | Biofilm kill mix | Arbovirus anti | Mcl1-Bid inh | Calpain2 inh
Cc1ccc(OCC(=O)O/N=C(\N)c2ccccn2)cc1 | 0 | 10 | -6 | 4 | -28 | 8
CC(/C=C1\SC(=S)N(CCCC(=O)Nc2ccc(C(=O)O)cc2)C1=O)=C\c1ccccc1 | 4 | 52* | 13 | 5 | -30 | 6
CCCCCCCCCC(=O)N1c2ccccc2NC(=O)C1CC(=O)Nc1ccc(C(=O)O)cc1 (stereo not drawn) | / | 27 | 22 | / | 36 | 53*
Cc1ccc(C2(CCNCc3ccc(N(C)C)cc3)CCOC(C(C)C)C2)cc1 (stereo not drawn) | 0 | 56* | 24 | -33 | -35 | -16
COc1cc(CN2CCC(C(=O)N3CCN(c4ccccc4F)CC3)CC2)cc(OC)c1O | 0 | 29 | / | 1 | 51* | -15
Cc1ccc(S(=O)(=O)Nc2ccnc(-c3cccnc3)n2)cc1 | 4 | 13 | 16 | 8 | 7 | 1
COc1ccc(-c2csc(NC(=O)c3ccc(OCC(=O)N4CCOCC4)c(OC)c3)n2)cc1 | -3 | -3 | 12 | 44* | -76 | -51
CCn1c2ccccc2c2cc(N)ccc21 | -8 | 62* | / | 0 | -7 | -232
Cc1cc(C)c(C)c(S(=O)(=O)N2CCN(CC(=O)NC(=O)NCc3ccccc3)CC2)c1C | 61* | -7 | / | -3 | -14 | -15
COc1ccc(Cn2c(C)nc3oc4cc(OC)ccc4c(=O)c3c2=O)cc1 | 1 | 18 | / | 1 | 1 | -48
COc1ccc(S(=O)(=O)N2CCN(C(=O)NC3CCCCC3)CC2)cc1OC | -4 | 56* | / | -3 | -61 | -12
CCOC(=O)c1c(CSC(=N)N)n(-c2ccccc2)c2cc(Br)c(OC(C)=O)cc12 | / | 39 | 6 | / | -25 | -42
Cc1cc(C)c2c(=O)n(CC(=O)N3CCC(Cc4ccccc4)CC3)sc2n1 | -8 | 59* | / | -6 | -24 | -21
CN(C)S(=O)(=O)c1cccc(N=C2NN=C(c3ccccc3)CS2)c1 | -2 | 34 | 10 | -9 | -36 | 6
Cc1sc2ncn(CC(=O)NCc3ccco3)c(=O)c2c1-c1ccc(F)cc1 | 2 | 6 | 7 | -2 | -30 | -74
CC1(c2ccccc2)CC(C)(C)n2c(O)c(C3=NC(=S)NC3=O)c3cccc1c32 (stereo not drawn) | / | 60* | 25 | / | 22 | -3
O=C(O)CCCCC1CCSS1 (stereo not drawn) | -2 | 74* | 4 | -20 | 97* | -72
CC(C)c1ccc(-c2csc(NC(=O)c3cccs3)c2C(=O)O)cc1 | -1 | 6 | 14 | 41* | -27 | 39
CC(=O)Oc1ccc(-c2csc(Nc3ccc(S(N)(=O)=O)cc3)n2)cc1 | 0 | 13 | 10 | -12 | -36 | 28
O=C(CCNC(=O)c1ccco1)Nc1ccc(Cl)cc1 | -3 | 22 | 10 | -9 | 12 | 13
O=c1/c(=C\c2ccc(F)cc2)sc2n1CCCN=2 | 0 | 13 | 9 | 1 | -55 | 10
CCOC(=O)N1CCC(N(CCN(C)C)C(=S)Nc2ccc(OCC)cc2)CC1 | -4 | 10 | 14 | 1 | -42 | 17
Cc1cccc(N2CCN(C(=O)Cc3ccc(-n4c(=O)[nH]c5ccsc5c4=O)cc3)CC2C)c1 (stereo not drawn) | -6 | 8 | 9 | 2 | 93* | -22
Cc1ccc(NS(=O)(=O)c2cc(NC(=O)C(C)Oc3ccccc3)ccc2C)c(C)c1 (stereo not drawn) | -3 | 0 | 7 | -9 | -34 | 24
